Laboratory results taken from ChEMBL document CHEMBL4425122, “Discovery of 1-(1H-Pyrazolo[4,3-c]pyridin-6-yl)urea Inhibitors of Extracellular Signal-Regulated Kinase (ERK) for the Treatment of Cancers” (J Med Chem, 2016).
Converted amounts (≈) assume the structure as drawn. The source made the active and inactive calls. The calls are words filed in the database; no cut-off is given here.

Assays:
Cytochrome P450 3A4 = Cytochrome P450 3A4 (Homo sapiens, UniProt P08684); test: Inhibition of CYP3A4 (unknown origin); assay type: ADME
Cytochrome P450 3A4, sequence (P08684 whole entry): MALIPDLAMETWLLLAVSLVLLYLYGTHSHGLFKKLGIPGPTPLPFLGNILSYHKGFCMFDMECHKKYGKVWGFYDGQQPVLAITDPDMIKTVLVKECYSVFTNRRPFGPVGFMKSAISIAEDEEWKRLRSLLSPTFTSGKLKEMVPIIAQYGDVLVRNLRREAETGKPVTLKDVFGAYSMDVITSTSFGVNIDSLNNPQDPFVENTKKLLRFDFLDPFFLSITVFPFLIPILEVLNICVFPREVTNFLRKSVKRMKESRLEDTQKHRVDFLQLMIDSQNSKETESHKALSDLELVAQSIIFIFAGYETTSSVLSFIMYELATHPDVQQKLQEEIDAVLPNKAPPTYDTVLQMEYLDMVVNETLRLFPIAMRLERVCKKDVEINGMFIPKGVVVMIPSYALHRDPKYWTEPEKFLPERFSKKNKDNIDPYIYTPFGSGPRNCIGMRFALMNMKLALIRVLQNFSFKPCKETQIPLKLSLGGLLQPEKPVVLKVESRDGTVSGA

[1] = target: Voltage-gated inwardly rectifying potassium channel KCNH2 (Homo sapiens, UniProt Q12809); test: Inhibition of human ERG
Voltage-gated inwardly rectifying potassium channel KCNH2, sequence (Q12809 whole entry): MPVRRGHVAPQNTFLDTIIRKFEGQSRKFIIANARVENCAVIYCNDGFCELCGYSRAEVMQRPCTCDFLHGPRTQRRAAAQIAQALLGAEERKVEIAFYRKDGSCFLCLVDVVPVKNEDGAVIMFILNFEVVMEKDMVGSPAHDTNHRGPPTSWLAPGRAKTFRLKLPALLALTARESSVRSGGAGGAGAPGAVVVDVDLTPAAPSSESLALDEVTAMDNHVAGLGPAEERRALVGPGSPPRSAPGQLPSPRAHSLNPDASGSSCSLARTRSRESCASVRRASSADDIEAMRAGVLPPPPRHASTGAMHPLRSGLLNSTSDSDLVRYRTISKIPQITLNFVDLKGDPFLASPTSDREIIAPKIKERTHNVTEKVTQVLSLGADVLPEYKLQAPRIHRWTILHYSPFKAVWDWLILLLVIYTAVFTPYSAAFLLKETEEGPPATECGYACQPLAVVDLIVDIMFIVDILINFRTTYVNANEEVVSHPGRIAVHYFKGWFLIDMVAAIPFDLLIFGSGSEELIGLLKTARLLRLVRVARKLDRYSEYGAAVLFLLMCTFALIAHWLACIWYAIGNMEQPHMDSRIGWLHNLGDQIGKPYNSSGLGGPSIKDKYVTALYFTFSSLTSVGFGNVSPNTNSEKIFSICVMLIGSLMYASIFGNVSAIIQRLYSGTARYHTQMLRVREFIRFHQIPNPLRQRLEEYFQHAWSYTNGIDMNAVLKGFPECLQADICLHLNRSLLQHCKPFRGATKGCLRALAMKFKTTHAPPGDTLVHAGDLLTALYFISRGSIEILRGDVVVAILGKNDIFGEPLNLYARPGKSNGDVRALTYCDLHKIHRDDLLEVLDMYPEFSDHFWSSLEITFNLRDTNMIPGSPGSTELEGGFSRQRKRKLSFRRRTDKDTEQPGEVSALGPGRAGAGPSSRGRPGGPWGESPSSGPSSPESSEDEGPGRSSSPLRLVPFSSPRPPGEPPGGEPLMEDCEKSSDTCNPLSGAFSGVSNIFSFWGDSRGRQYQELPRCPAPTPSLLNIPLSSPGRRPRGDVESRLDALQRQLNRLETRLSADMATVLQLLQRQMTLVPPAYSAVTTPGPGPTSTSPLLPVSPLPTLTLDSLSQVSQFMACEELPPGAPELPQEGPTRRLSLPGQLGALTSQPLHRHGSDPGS

[2] = target: Mitogen-activated protein kinase 1 (Homo sapiens, UniProt P28482); test: Inhibition of human ERK2 preincubated for 15 mins followed by addition of IMAP peptide substrate and ATP measured after 60 mins by IMAP-FP assay
Mitogen-activated protein kinase 1, sequence (P28482 whole entry): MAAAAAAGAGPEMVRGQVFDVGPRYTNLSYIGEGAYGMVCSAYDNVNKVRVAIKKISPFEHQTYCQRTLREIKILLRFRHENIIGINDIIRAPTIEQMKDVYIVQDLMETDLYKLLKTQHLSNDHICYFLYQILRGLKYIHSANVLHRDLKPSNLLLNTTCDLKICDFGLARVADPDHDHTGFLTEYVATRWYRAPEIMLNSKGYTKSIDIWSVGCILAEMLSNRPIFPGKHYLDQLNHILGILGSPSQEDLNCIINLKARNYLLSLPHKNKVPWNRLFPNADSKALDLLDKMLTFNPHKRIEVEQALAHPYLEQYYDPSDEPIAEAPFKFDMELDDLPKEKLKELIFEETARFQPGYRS
Procedure, shortened: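 Final: 0.5 nM hERK2, 900 nM unlabeled + 80 nM labeled peptide, 30 µM ATP; 60 min, quenched with IMAP beads in binding buffer with 24 mM NaCl, read by fluorescence polarization after 60 min.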

[3] = Inhibition of ERK (unknown origin) assessed as inhibition of RSK phosphorylation; design: species or system Homo sapiens
[4] = target: Dual specificity mitogen-activated protein kinase kinase; MEK1/2 (Homo sapiens, UniProt P36507+Q02750); test: Inhibition of MEK in human A375 cells assessed as inhibition of ERK phosphorylation; assay type: cell-based
A375-SM [5] = test: Antiproliferative activity against human A375SM cells harboring BRAF V600E mutant measured after 96 hrs by Cell Titer-Glo assay; assay type: functional, cell-based
Procedure, shortened: (§1)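 Cells in DMEM/10 mM HEPES/10% FBS added after compound, incubated 96 h at 37 °C, 5% CO2; equilibrated 15 min at room temperature, viability by CellTiter-Glo luminescence. IC50 from 10-point, 3-fold titration curves.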

[6] = Solubility in human FaSSIF at pH 6.5; assay type: physicochemical
Procedure, shortened: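 Solubility measured in human fasted-state simulated intestinal fluid at pH 6.5.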

[7] = Inhibition of ERK in human A375SM cells harboring BRAF V600E mutant assessed as inhibition of RSK phosphorylation measured after 4 hrs by mesoscale electrochemiluminescent sandwich assay; assay type: cell-based; conditions: A375-SM
Procedure, shortened: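 A375SM (BRAF V600E melanoma) cells, 10,000 per well, treated 4 h; lysed 20 min at 4 °C in Tris/NaCl/EGTA/EDTA/Triton/NaF buffer with protease and phosphatase inhibitors. Lysate captured with biotin anti-RSK1 on streptavidin MSD plate, detected with SULFO-TAG anti-pRSK (pThr359/Ser363) overnight at 4 °C; electrochemiluminescence read. IC50 from 11-point titration.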

CHL-1 = test: Antiproliferative activity against human CHL-1 cells measured after 96 hrs by Cell Titer-Glo assay; assay type: functional, cell-based; conditions: CHL-1, 96 h; procedure, shortened: as §1
Homo sapiens [8] = species on record: Homo sapiens; test: Selectivity ratio, ratio of IC50 for recombinant human GST-tagged ERK2 expressed in Escherichia coli to IC50 for BRAF (unknown origin)
Procedure, shortened: (§2)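 Kinase counter-screen using a coupled format: the kinase's effect was read as activity of downstream ERK. Fold selectivity is the kinase IC50 relative to the IC50 from the Invitrogen ERK2 assay.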

Homo sapiens [9] = species on record: Homo sapiens; test: Selectivity ratio, ratio of IC50 for recombinant human GST-tagged ERK2 expressed in Escherichia coli to IC50 for ERK1 (unknown origin)
Procedure, shortened: (§3)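 Part of a counter-screen panel of 101 kinases. Fold selectivity is each kinase's IC50 relative to the IC50 from the Invitrogen ERK2 assay.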

Homo sapiens [10] = species on record: Homo sapiens; test: Selectivity ratio, ratio of IC50 for recombinant human GST-tagged ERK2 expressed in Escherichia coli to IC50 for FLT4 (unknown origin); procedure, shortened: as §3
Homo sapiens [11] = species on record: Homo sapiens; test: Selectivity ratio, ratio of IC50 for recombinant human GST-tagged ERK2 expressed in Escherichia coli to IC50 for MEK1 (unknown origin); procedure, shortened: as §2
Homo sapiens [12] = species on record: Homo sapiens; test: Selectivity ratio, ratio of IC50 for recombinant human GST-tagged ERK2 expressed in Escherichia coli to IC50 for MEK2 (unknown origin); procedure, shortened: as §3
Homo sapiens [13] = species on record: Homo sapiens; test: Selectivity ratio, ratio of IC50 for recombinant human GST-tagged ERK2 expressed in Escherichia coli to IC50 for MELK (unknown origin); procedure, shortened: as §3
Homo sapiens [14] = species on record: Homo sapiens; test: Selectivity ratio, ratio of IC50 for recombinant human GST-tagged ERK2 expressed in Escherichia coli to IC50 for PDGFRalpha D842V mutant (unknown origin); procedure, shortened: as §3
Homo sapiens [15] = species on record: Homo sapiens; test: Selectivity ratio, ratio of IC50 for recombinant human GST-tagged ERK2 expressed in Escherichia coli to IC50 for PDGFRalpha V561D mutant (unknown origin); procedure, shortened: as §3
[16] = Dose normalized AUC in rat at 0.5 mg/kg, iv; assay type: ADME, organism-based; conditions: in vivo
[17] = Plasma clearance in rat at 0.5 mg/kg, iv; assay type: ADME, organism-based
Procedure, shortened: (§4)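 Rats dosed IV at 0.5 mg/kg as solution in PEG400:H2O (60:40 v/v).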

[18] = Volume of distribution at steady state in rat at 0.5 mg/kg, iv; assay type: ADME, organism-based; conditions: in vivo, read-out: Vdss; procedure, shortened: as §4
[19] = Half life in rat at 0.5 mg/kg, iv; assay type: ADME, organism-based; conditions: in vivo; procedure, shortened: as §4
[20] = Oral bioavailability in rat at 1 mg/kg; assay type: ADME, organism-based; conditions: in vivo
Procedure, shortened: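 Rats dosed PO at 1 mg/kg as solution in PEG400:H2O (60:40 v/v).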

[21] = Protein binding in rat plasma; assay type: ADME, cell-free; conditions: read-out: PPB (converted)
[22] = Cmax in mouse xenografted with human A375SM cells at 25 mg/kg, po bid measured on day 20; assay type: ADME, organism-based; design: dose 25 mg/kg, route oral; conditions: in vivo
Procedure, shortened: (§5)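 Mice bearing A375SM xenografts dosed orally in PEG300:H2O (50:50 v/v) at 25 or 50 mg/kg BID or 100 mg/kg QD for 20 days, vehicle arm for comparison; tumor volume followed versus vehicle. Plasma exposure (AUC, Cmax, Tmax) measured on day 20.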

[23] = AUC in mouse xenografted with human A375SM cells at 25 mg/kg, po bid measured on day 20; assay type: ADME, organism-based; conditions: in vivo; procedure, shortened: as §5
[24] = AUC in mouse xenografted with human A375SM cells at 50 mg/kg, po bid measured on day 20; assay type: ADME, organism-based; conditions: in vivo; procedure, shortened: as §5
[25] = AUC in mouse xenografted with human A375SM cells at 100 mg/kg, po qd measured on day 20; assay type: ADME, organism-based; conditions: in vivo; procedure, shortened: as §5
[26] = Cmax in mouse xenografted with human A375SM cells at 50 mg/kg, po bid measured on day 20; assay type: ADME, organism-based; design: dose 50 mg/kg, route oral; conditions: in vivo; procedure, shortened: as §5
[27] = Cmax in mouse xenografted with human A375SM cells at 100 mg/kg, po qd measured on day 20; assay type: ADME, organism-based; design: dose 100 mg/kg, route oral; conditions: in vivo; procedure, shortened: as §5
[28] = Tmax in mouse xenografted with human A375SM cells at 25 mg/kg, po bid; assay type: ADME, organism-based; conditions: in vivo; procedure, shortened: as §5
[29] = Tmax in mouse xenografted with human A375SM cells at 50 mg/kg, po bid; assay type: ADME, organism-based; conditions: in vivo; procedure, shortened: as §5
[30] = Tmax in mouse xenografted with human A375SM cells at 100 mg/kg, po qd; assay type: ADME, organism-based; conditions: in vivo; procedure, shortened: as §5
A375-SM [31] = test: Antitumor activity against human A375SM cells xenografted in mouse assessed as tumor growth inhibition at 25 mg/kg, po administered bid for 20 days measured after final dosage relative to vehicle treated control; assay type: functional; conditions: 480 h, read-out: TGI; procedure, shortened: as §5
A375-SM [32] = test: Antitumor activity against human A375SM cells xenografted in mouse assessed as tumor regression at 50 mg/kg, po administered bid for 20 days measured after final dosage relative to vehicle treated control; assay type: functional; procedure, shortened: as §5
A375-SM [33] = test: Antitumor activity against human A375SM cells xenografted in mouse assessed as tumor regression at 100 mg/kg, po administered qd for 20 days measured after final dosage relative to vehicle treated control; assay type: functional; procedure, shortened: as §5
A375-SM [34] = test: Antitumor activity against human A375SM cells xenografted in mouse assessed as tumor regression compound administered orally for 20 days measured after final dosage relative to vehicle treated control; assay type: functional
Mus musculus [35] = test: In vivo inhibition of ERK in mouse xenografted with human A375SM cells assessed as inhibition RSK phosphorylation at 100 mg/kg, po administered qd for 20 days measured after 2 to 24 hrs post final dosage; assay type: functional, organism-based
Procedure, shortened: (§6)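 A375SM xenograft mice given 100 mg/kg QD orally in PEG300:H2O (50:50 v/v) for 20 days; after final dose on day 20, blood taken at several time points from this arm and vehicle arm for compound exposure and pRSK and pERK levels.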

Mus musculus [36] = test: In vivo inhibition of MEK in mouse xenografted with human A375SM cells assessed as inhibition ERK phosphorylation at 100 mg/kg, po administered qd for 20 days measured after 2 to 24 hrs post final dosage; assay type: functional, organism-based; procedure, shortened: as §6
[37] = Plasma concentration in mouse xenografted with human A375SM cells at 100 mg/kg, po administered qd for 20 days measured after 2 hrs of final dose; assay type: ADME, organism-based; procedure, shortened: as §6
[38] = Plasma concentration in mouse xenografted with human A375SM cells at 100 mg/kg, po administered qd for 20 days measured after 6 hrs of final dose; assay type: ADME, organism-based; procedure, shortened: as §6
[39] = Plasma concentration in mouse xenografted with human A375SM cells at 100 mg/kg, po administered qd for 20 days measured after 8 hrs of final dose; assay type: ADME, organism-based; procedure, shortened: as §6
[40] = Plasma concentration in mouse xenografted with human A375SM cells at 100 mg/kg, po administered qd for 20 days measured after 12 hrs of final dose; assay type: ADME, organism-based; procedure, shortened: as §6
[41] = Plasma concentration in mouse xenografted with human A375SM cells at 100 mg/kg, po administered qd for 20 days measured after 24 hrs of final dose; assay type: ADME, organism-based; procedure, shortened: as §6

## Cc1cc(-c2n[nH]c3cc(NC(=O)N[C@H](C)c4ccccc4)ncc23)ccn1
Cytochrome P450 3A4
  IC50: 3900 nM
[1]
  IC50: > 20000 nM
[2]
  IC50: 0.2 nM
[3]
  IC50: 77 nM
[4]
  IC50: > 10000 nM
A375-SM [5]
  IC50: 43 nM
[6]
  solubility: 18 µM (≈ 6.7 µg/mL)
[7]
  IC50: 70 nM
CHL-1
  IC50: 1300 nM
Homo sapiens [8]
  Ratio IC50: < 100
Homo sapiens [9]
  Ratio IC50: < 100
Homo sapiens [10]
  Ratio IC50: < 100
Homo sapiens [11]
  Ratio IC50: < 100
Homo sapiens [12]
  Ratio IC50: < 100
Homo sapiens [13]
  Ratio IC50: < 100
Homo sapiens [14]
  Ratio IC50: < 100
Homo sapiens [15]
  Ratio IC50: < 100
[16]
  AUC/dose: 1.3 µM·h/mg/kg
[17]
  clearance: 35 mL/min/kg
[18]
  Vd: 1.7 L/kg
[19]
  half-life: 0.7 h
[20]
  bioavailability: 12%
[21]
  fraction unbound: 0.012
[22]
  Cmax: 12 µM
[23]
  AUC: 95 µM·h
[24]
  AUC: 240 µM·h
[25]
  AUC: 320 µM·h
[26]
  Cmax: 23 µM
[27]
  Cmax: 27 µM
[28]
  Tmax: 11 h
[29]
  Tmax: 11 h
[30]
  Tmax: 4 h
A375-SM [31]
  inhibition in vivo at 25 mg/kg: 82%
A375-SM [32]
  Activity: 47%
A375-SM [33]
  Activity: 42%
A375-SM [34]
  Activity: Dose-dependent effect
Mus musculus [35]
  inhibition: Active
Mus musculus [36]
  inhibition: inactive
[37]
  concentration at 2 h: 20 µM
[38]
  concentration at 6 h: 5.2 µM
[39]
  concentration at 8 h: 6.7 µM
[40]
  concentration at 12 h: 1.6 µM
[41]
  concentration at 24 h: 0.1 µM
